Most compounds without a hit are left out; they make up all but 2.2% or so of the library.
CDK5 inh: inhibitors of human CDK5/p35 kinase; inhibition, % at 10 µM; Recombinant CDK5/p35, ADP-Glo luminescence, 60 min; 0.01% of 330,000 active; Q00535+Q15078;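 active = highest replicate inhibition of at least 50% and at least 75% of replicates reaching 50%; inconclusive = only one of the two criteria met; inactive = both criteria failed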;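 also: plate controls were DMSO neutral control for no effect and GW8510 at 10 µM for full effect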
CAL PDZ FP-1: blocks peptide binding to human CAL PDZ domain. Q9HD26. purified CAL PDZ, TMR-peptide fluorescence polarization, 1 h. inhibition, % at 20 µM. 0.02% of 330,000 active;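 active = highest replicate inhibition of at least 40%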;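 also: plate controls were DMSO neutral control wells for no effect and unlabeled competitor peptide control wells for full effect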
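Control set: unlabelled peptide and DMSO controls / Material: purified CerCALP PDZ construct / Timing: 1 h incubation at room temperature before polarization reading / Doses: 20 µM, one dose / Detection: fluorescence polarization (mP)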
Rtt109 HAT inh: blocks Candida albicans Rtt109/Vps75 acetyltransferase activity; inhibition, % at 34.9 µM; purified Rtt109/Vps75, ThioGlo CoA-SH fluorescence, 4 h; AID 540336; Q5AAJ8; 0.16% of 330,000 active;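 active = inhibition of at least 50% in every replicate; inconclusive = best replicate reaches 50% inhibition but some replicates fall short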
Dyrk1A ADPGlo: blocks rat Dyrk1A kinase activity; ADP-Glo luminescence, NFATc1 peptide; inhibition, % at 12.5 µM; 0.43% of 310,000 active; in the data active = inhibition above about 50%;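 also: plate controls were vehicle with enzyme for no effect and no enzyme for full effect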
dFosB act: mouse delta FosB homodimer activation | P13346 | AID 493131 | purified delta FosB, TAMRA-CDK5 oligo fluorescence polarization; percent of positive-control signal above neutral wells | activation, % at 25 µM | 0.99% of 340,000 active;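 active = mean activation above about 17%, with every replicate also reaching it, limit read from the data, passing the limit was not always enough; inconclusive = only one of the two conditions met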
Target sequence (P13346 whole entry, looked up): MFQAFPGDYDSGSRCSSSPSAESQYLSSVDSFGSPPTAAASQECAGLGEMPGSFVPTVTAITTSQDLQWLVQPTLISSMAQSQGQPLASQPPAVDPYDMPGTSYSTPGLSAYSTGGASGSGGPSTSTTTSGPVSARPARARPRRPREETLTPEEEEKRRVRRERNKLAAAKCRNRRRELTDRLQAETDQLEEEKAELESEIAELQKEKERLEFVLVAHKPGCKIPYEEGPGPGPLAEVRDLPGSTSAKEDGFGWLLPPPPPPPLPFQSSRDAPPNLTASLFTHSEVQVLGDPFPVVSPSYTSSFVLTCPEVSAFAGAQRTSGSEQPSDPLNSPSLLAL
CAL PDZ FP-2: CAL PDZ (human) peptide binding inhibition. purified CAL PDZ, TMR-peptide fluorescence polarization, 1 h. AID 602252. inhibition, % at 24.9 µM. Q9HD26. 0.92% of 300,000 active;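 active = mean inhibition of at least 30% with at least half of replicates also reaching 30%; inconclusive = no clear call, values can overlap the other calls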;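 also: 0% = DMSO neutral control and 100% = excess unlabeled competitor peptide PRC23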
An asterisk follows results filed as active; u = inconclusive; x = no result shown.

SMILES	CDK5 inh	CAL PDZ FP-1	Rtt109 HAT inh	Dyrk1A ADPGlo	dFosB act	CAL PDZ FP-2
CC1=C(c2ccccc2)CCC1=O	-1	1	-1	5	4	-2
CN(C)C(=O)CSc1nc2cc(S(=O)(=O)N3CCOCC3)ccc2o1	-2	0	-2	-5	-2	90*
COc1ccccc1/C=C/C=N/NC(=O)c1cc(-c2ccc(C)o2)[nH]n1	2	-4	8	x	11	62*
CC(=O)n1nc(-c2ccncc2)nc1SCC(=O)Nc1cccc(Cl)c1	2	-2	0	8	-9	45*
Cc1cccn2cc(CCNS(=O)(=O)c3cccs3)nc12	0	0	55*	-1	-2	-6
COc1ccccc1N1C(=O)C(Cl)=C(Nc2ccccc2O)C1=O	0	-2	75*	4	-1	-2
CCCn1cc(S(=O)(=O)CC(=O)NC2CCCCC2)c2ccccc21	-1	-2	51*	14	-4	-2
CCOc1ccccc1NC(=O)CN1C(=O)COc2ccc(C)cc21	-1	-2	5	0	-7	13
Cn1cnnc1SCC(=O)Nc1ccc(OCc2ccccc2)cc1	-1	-1	0	x	-3	41*
CC(C)C(C(=O)OCC(=O)c1ccc2c(c1)NC(=O)CO2)N1C(=O)c2ccccc2C1=O (stereo not given)	1	-3	2	-2	23*	5
CC1(C)Nc2cccc3cccc(c23)N1	1	1	0	-2	3	-1
CC1=NNC(=O)C1Oc1ccccc1 (stereo not given)	1	1	-2	-1	2	-2
O=C(Cc1ccccc1)NNC1=NS(=O)(=O)c2ccccc21	0	0	-6	-2	2	2
COc1ccccc1C(=O)Nc1cccc2nc(C)ccc12	0	8	1	32	-9	82*
COC(=O)c1ccccc1NC(=O)CSc1nc(Nc2ccccc2)nc(N2CCOCC2)n1	-1	-3	23	-10	-11	-3
O=C(OCC(=O)N1CCc2ccccc2C1)c1cccnc1Cl	1	21	-2	-2	0	71*
Cc1ccccc1NC(=O)Cn1nc(C)c2ccccc2c1=O	3	0	1	7	5	35*
CCOC(=O)C(=CNc1cc(C)nn1-c1ccccc1)C(=O)OCC	2	-4	-4	-20	-8	-3
COc1cc(C(=O)NCCC(c2ccccc2)c2ccccc2)cc(OC)c1OC	2	0	-5	-5	-1	-2
CCCN(CCC)Cc1c(C(=O)N/N=C/C(C)=C\c2ccco2)nnn1-c1nonc1N	1	0	3	-1	-19	66*
O=c1[nH]c(/C(Cl)=C/c2cccc(C(F)(F)F)c2)nc2cc(Cl)ccc12	-2	0	-9	-6	-3	-2
Cc1ccccc1Nc1ccc2nonc2c1[N+](=O)[O-]	1	x	0	1	1	-13
Cc1ccc(NS(=O)(=O)c2ccc3[nH]c(=O)sc3c2)cc1	1	-1	6	3	3	-3
CC(=O)N1c2ccc(S(=O)(=O)N3CCC(C(=O)NC4CCCCC4)CC3)cc2CC1C (stereo not given)	-1	-2	-2	4	-7	64*
Cc1cc2ncn(CCC(=O)NC(C)(C)C)c2cc1C	-1	-3	2	-4	-5	1
SMILES	CDK5 inh	CAL PDZ FP-1	Rtt109 HAT inh	Dyrk1A ADPGlo	dFosB act	CAL PDZ FP-2
Cc1cccc(COc2ccc(/C=N/NC(=O)c3nnn(-c4nonc4N)c3C)cc2)c1	-1	-3	-13	-8	u	1
CCN(CC)CCN1C(=O)C(=O)/C(=C(/O)c2c(C)[nH]c(C(=O)OC)c2C)C1c1cccnc1 (stereo not given)	2	1	6	1	-5	44*
CC(=O)c1cccc(S(=O)(=O)N2CCC(C(=O)O)CC2)c1	0	0	58*	-1	1	-3
O=C(Cn1cnc([N+](=O)[O-])c1)c1ccc(Cl)cc1	-2	-1	-2	0	-1	-2
O=C(Cn1nc(-c2ccccc2)ccc1=O)Nc1ccc(N2CCN(C(=O)c3ccccc3)CC2)cc1	0	0	3	4	3	-4
CN(C)/C=N/NC(=O)C1Cc2c(ccc3ccccc23)O1 (stereo not given)	0	-1	-3	4	-9	-4
Cc1ccc(Nc2nnc(SCC(=O)Nc3cccnc3Cl)s2)cc1C	3	-1	x	1	-3	2
CCn1c2ccccc2c2cc(/C=N/n3cnnc3)ccc21	-1	-4	23	4	-3	2
Cc1cc(=O)oc2cc(OCC(=O)NC3CC(C)(C)NC(C)(C)C3)c(Cl)cc12	0	-2	9	2	3	-1
Cc1ccc(/C=C/C(=O)c2ccc(N3CCOCC3)cc2)s1	0	-2	-2	1	-14	-2
O=C(COC(=O)c1ccc(Br)o1)NCc1ccc(Cl)cc1	0	0	4	0	4	31*
CCSc1nnc(NC(=O)Cc2ccc(OC)c(S(=O)(=O)N3CCOCC3)c2)s1	2	-1	-4	5	-2	39*
COc1ccc2nc(C)cc(Nc3ccc(N4CCN(C)CC4)cc3)c2c1	1	0	-5	2	77*	-1
O=C1OC(CCl)CN1Cc1c(Cl)cccc1Cl (stereo not given)	0	-1	38	x	-5	2
COc1ccccc1N(C(=O)c1cncc(Br)c1)c1nc(-c2ccc(C)cc2)cs1	-1	-1	-6	-4	-5	1
COc1cc2c(cc1OC)CN(c1nc(-c3cccnc3)nc3ccccc13)CC2	0	-5	-4	23	34*	71*
Clc1ccc2nc3ccccn3c2c1	3	-1	-34	19	-3	53*
O=C(Oc1ccccc1)N1CCOCC1	-1	13	-2	2	3	74*
CC(=O)Nc1ccc(NC(=O)C(C)N(C)CC(=O)Nc2ccccc2Br)cc1 (stereo not given)	0	-2	0	4	-1	33*
O=C1NN(c2ccc(F)c(Cl)c2)C(=O)/C1=C\c1cccc(OC(=O)c2cccs2)c1	-9	0	84*	-3	-15	-2
CS(=O)(=O)c1cnc2c(-c3ccc(F)cc3)cnn2c1N	1	1	-6	3	2	2
O=C(Nc1c(F)cc(F)cc1Br)c1cc(-c2ccccc2)on1	-1	-1	-8	6	u	80*
O=C(NNc1ccccc1)C(=O)NNS(=O)(=O)c1ccc(CCCl)cc1	1	-1	65*	6	-2	x
Cc1ccc(NC(=O)[C@H](NC(=O)[C@@H]2Cc3ccccc3CN2)c2ccccc2)cc1	-1	-3	-4	-1	1	-2
O=c1cc(NCc2ccccc2)nc2ccccn12	1	0	0	1	-3	-2

Source: PubChem BioAssay (Broad Institute)
